Measurements reported in ChEMBL document CHEMBL4680252, “Anti-norovirus activity of C7-modified 4-amino-pyrrolo[2,1-f][1,2,4]triazine C-nucleosides” (Eur J Med Chem, 2020).

What was measured:
[1] = Cytotoxicity against mouse RAW264.7 cells assessed as reduction in cell viability incubated for 3 days by MTS assay; format: cell-based; details: time 3 day
Procedure, shortened: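 Uninfected RAW 264.7 cells were exposed for 3 days to the same compound concentrations used in the MNV assay, then MTS read-out. Viability was expressed as % of untreated cells, and CC₅₀ is the concentration that reduced viable cells by 50%.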

[2] = Antiviral activity against murine Norovirus infected in mouse RAW264.7 cells assessed as reduction in virus-induced cytopathic effect incubated for 72 hrs by MTS assay; format: functional, cell-based; details: RAW264.7, 72 h
Procedure, shortened: (§1)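 RAW 264.7 cells (1 × 10⁴/well) infected with MNV-1.CW1 at MOI 0.001 alongside a compound dilution series (0.023–50 or 100 µg/mL; 8 concentrations). Incubated 3 days until CPE was complete in untreated infected wells. MTS/PMS added, OD read at 498 nm after 2 h. %CPE reduction taken against uninfected and infected untreated controls; EC₅₀ is 50% protection from CPE.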

[3] = Selectivity index, ratio of CC50 for mouse RAW264.7 cells to EC50 for antiviral activity against murine Norovirus infected in mouse RAW264.7 cells; format: toxicity, cell-based; details: read-out: Ratio CC50/EC50
Procedure, shortened: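 Ratio of CC₅₀ (MTS, uninfected RAW 264.7, 3 days) to EC₅₀ (MNV CPE-reduction MTS assay in RAW 264.7, 3 days), calculated as CC₅₀/EC₅₀.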

[4] = tested on: Norovirus; experiment: Antiviral activity against human Norovirus GI.1 infected in human HGT-1 cells assessed as reduction in virus replication incubated for 72 hrs by qRT-PCR analysis; format: functional, cell-based; details: GI.1, HGT-1, 72 h
Procedure, shortened: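 HGT-1 cells stably carrying the GI.1 HuNoV replicon were seeded at 5,000/well in complete DMEM without G418. Serial compound dilutions were added after 24 h, followed by 72 h incubation and a PBS wash. Intracellular replicon RNA was quantified by qRT-PCR, normalised to β-actin by the Pfaffl method with per-run efficiencies. EC₅₀ is 50% reduction of relative replicon RNA.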

[5] = tested on: Norovirus; experiment: Antiviral activity against human Norovirus; format: functional
[6] = Antiviral activity against murine Norovirus infected in mouse RAW264.7 cells assessed as reduction in virus-induced cytopathic effect incubated for 3 days by MTS assay; format: functional, cell-based; details: RAW264.7, 72 h; procedure, shortened: as §1
[7] = tested on: Norovirus; experiment: Antiviral activity against human Norovirus infected in BJAB cells assessed as reduction in viral replication incubated for 3 days by qRT-PCR analysi; format: functional, cell-based; details: 72 h
[8] = Antiviral activity against murine Norovirus GV.1 infected in mouse RAW264.7 cells assessed as reduction in plaque formation incubated for 48 hrs by qRT-PCR analysis; format: functional, cell-based; details: GV.1, RAW264.7, 48 h
[9] = Inhibition of recombinant Norovirus GII.4 C-terminal His6-tagged RNA-dependent RNA polymerase in Escherichia coli assessed as decrease in GTP incorporation incubated for 10 mins by scintillation counting method
[10] = Inhibition of human Norovirus RNA-dependent RNA polymerase assessed as decrease in GTP incorporation incubated for 10 mins by scintillation counting method
[11] = Inhibition of mouse Norovirus RNA-dependent RNA polymerase assessed as decrease in GTP incorporation incubated for 10 mins by scintillation counting method

## Nc1ncnn2c([C@@H]3O[C@H](CO)[C@@H](O)[C@H]3O)cc(I)c12
[1]
  CC50 at 72 h: 0.78 µM
[2]
  EC50: 0.035 µM
[3]
  selectivity ratio: 22
[4]
  EC50: > 10 µM

## Nc1ncnn2c([C@@H]3O[C@H](CO)[C@@H](O)[C@H]3O)ccc12
[1]
  CC50 at 72 h: 0.14 µM
[2]
  EC50: 0.007 µM
[3]
  selectivity ratio: 20
[4]
  EC50: 0.015 µM

## C[C@@]1(O)[C@H](O)[C@@H](CO)O[C@H]1n1ccc(N)nc1=O
[5]
  EC50: 8.2 µM
[6]
  EC50: 2 µM
[7]
  EC50: 0.3 µM

## Cc1nc(-c2ccccc2)sc1C(=O)Nc1sc2c(c1C#N)CCC2
[8]
  EC50: 4.8 µM
[9]
  IC50: 5 µM

## O=C(O)c1[nH]nnc1-c1ccccc1
[8]
  EC50: 34.5 µM
[9]
  IC50: 9.2 µM

## C[C@@]1(O)[C@H](O)[C@@H](CO)O[C@H]1c1cc(Cl)c2c(N)ncnn12
[1]
  CC50 at 72 h: 4.78 µM
[2]
  EC50: > 4 µM

## Nc1ncnn2c([C@@H]3O[C@H](CO)[C@@H](O)[C@H]3O)cc(Cl)c12
[1]
  CC50 at 72 h: > 0.01 µM
[2]
  EC50: 0.007 µM
[3]
  selectivity ratio: > 1
[4]
  EC50: > 10 µM

## C[C@@]1(F)[C@H](O)[C@@H](CO)O[C@H]1n1ccc(N)nc1=O
[5]
  EC50: 3.2 µM

## Nc1ncnc2c1c(Cl)cn2[C@@H]1O[C@H](CO)[C@@H](O)[C@H]1O
[1]
  CC50 at 72 h: 2.53 µM
[2]
  EC50: > 2 µM

## NC(=O)c1ncn([C@@H]2O[C@H](CO)[C@@H](O)[C@H]2O)n1 [RIBAVIRIN]
[5]
  EC50: 43 µM

## Nc1ncnn2c([C@H]3O[C@@H](CO)[C@H](O)[C@@H]3O)ccc12
[1]
  CC50 at 72 h: > 100 µM
[2]
  EC50: > 100 µM

## Cc1ccc(C(=O)Nc2ccc(S(=O)(=O)O)c3cc(S(=O)(=O)O)cc(S(=O)(=O)O)c23)cc1NC(=O)c1cccc(NC(=O)Nc2cccc(C(=O)Nc3cc(C(=O)Nc4ccc(S(=O)(=O)O)c5cc(S(=O)(=O)O)cc(S(=O)(=O)O)c45)ccc3C)c2)c1 [SURAMIN]
[10]
  IC50: 0.025 µM
[11]
  IC50: 0.07 µM

## Nc1ncnn2c([C@@H]3O[C@H](CO)[C@@H](O)[C@H]3O)cc(Br)c12
[1]
  CC50 at 72 h: 0.45 µM
[2]
  EC50: 0.024 µM
[3]
  selectivity ratio: 19
[4]
  EC50: > 10 µM

## C[C@@]1(O)[C@H](O)[C@@H](CO)O[C@H]1c1ccc2c(N)ncnn12
[1]
  CC50 at 72 h: 23.7 µM
[2]
  EC50: 11.1 µM
[3]
  selectivity ratio: 2

## C[C@H](NP(=O)(N[C@@H](C)C(=O)OCc1ccccc1)OC[C@H]1O[C@@H](c2cc(Cl)c3c(N)ncnn23)[C@H](O)[C@@H]1O)C(=O)OCc1ccccc1
[1]
  CC50 at 72 h: > 10 µM
[2]
  EC50: > 10 µM

## Nc1ncnn2c([C@H]3O[C@@H](CO)[C@H](O)[C@@H]3O)cc(Cl)c12
[1]
  CC50 at 72 h: > 100 µM
[2]
  EC50: > 100 µM

## O=C(Nc1cccc(C(=O)Nc2ccc(S(=O)(=O)O)c3cc(S(=O)(=O)O)cc(S(=O)(=O)O)c23)c1)Nc1cccc(C(=O)Nc2ccc(S(=O)(=O)O)c3cc(S(=O)(=O)O)cc(S(=O)(=O)O)c23)c1
[10]
  IC50: 0.071 µM
[11]
  IC50: 0.2 µM
